In ChEMBL document CHEMBL1926577, “Novel 1,3,4-heterodiazole analogues: synthesis and in-vitro antitumor activity” (2012):

Tests used:
Assay type in all cases: functional
CCRF-CEM = test: Growth inhibition of human CCRF-CEM cells at 10 uM after 48 hrs by coulter counter method; conditions: read-out: GI
In short: (§1)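 NCI 60-cell-line panel, single dose. Compound dissolved first in DMSO, then diluted in phosphate-buffered saline so that every final dilution held under 1% DMSO. Duplicate wells received cells at 6 × 10⁴ cells/ml. Controls held PBS/DMSO at the same dilution. Plates were incubated 48 h at 37 °C under 5% CO₂. Cells were then diluted 10-fold in saline and counted on a Coulter counter, with counts corrected for the dilution. Results are given as percent growth inhibition.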

HL-60(TB) = test: Growth inhibition of human HL-60(TB) cells at 10 uM after 48 hrs by coulter counter method; conditions: HL-60, 48 h, read-out: GI
In short: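 Single-dose screen on the NCI 60-line panel (leukemia subpanel). Compound is dissolved in DMSO and diluted in PBS, with final DMSO below 1%. Duplicate wells hold 6 × 10⁴ cells/ml at 37 °C, 5% CO₂, for 48 h. Cells are counted by Coulter counter after 10-fold saline dilution. Read-out is percent growth versus PBS/DMSO controls, expressed as % growth inhibition.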

K562 = test: Growth inhibition of human K562 cells at 10 uM after 48 hrs by coulter counter method; conditions: K562, 48 h, read-out: GI; in short: as §1
MOLT-4 = test: Growth inhibition of human MOLT4 cells at 10 uM after 48 hrs by coulter counter method; conditions: MOLT-4, 48 h, read-out: GI; in short: as §1
RPMI-8226 = test: Growth inhibition of human RPMI8226 cells at 10 uM after 48 hrs by coulter counter method; conditions: RPMI-8226, 48 h, read-out: GI; in short: as §1
SR = test: Growth inhibition of human SR cells at 10 uM after 48 hrs by coulter counter method; conditions: read-out: GI; in short: as §1
A549 = test: Growth inhibition of human A549 cells at 10 uM after 48 hrs by coulter counter method; conditions: A549, 48 h, read-out: GI; in short: as §1
EKVX = test: Growth inhibition of human EKVX cells at 10 uM after 48 hrs by coulter counter method; conditions: read-out: GI; in short: as §1
NCI-H226 = test: Growth inhibition of human NCI-H226 cells at 10 uM after 48 hrs by coulter counter method; conditions: NCI-H226, 48 h, read-out: GI; in short: as §1
NCI-H23 = test: Growth inhibition of human NCI-H23 cells at 10 uM after 48 hrs by coulter counter method; conditions: NCI-H23, 48 h, read-out: GI; in short: as §1
NCI-H322M = test: Growth inhibition of human NCI-H322M cells at 10 uM after 48 hrs by coulter counter method; conditions: read-out: GI; in short: as §1
NCI-H522 = test: Growth inhibition of human NCI-H522 cells at 10 uM after 48 hrs by coulter counter method; conditions: NCI-H522, 48 h, read-out: GI; in short: as §1
HCT-116 = test: Growth inhibition of human HCT116 cells at 10 uM after 48 hrs by coulter counter method; conditions: HCT-116, 48 h, read-out: GI; in short: as §1
HCT-15 = test: Growth inhibition of human HCT15 cells at 10 uM after 48 hrs by coulter counter method; conditions: HCT-15, 48 h, read-out: GI; in short: as §1
HT-29 = test: Growth inhibition of human HT-29 cells at 10 uM after 48 hrs by coulter counter method; conditions: HT-29, 48 h, read-out: GI; in short: as §1
KM12 = test: Growth inhibition of human KM12 cells at 10 uM after 48 hrs by coulter counter method; conditions: KM12, 48 h, read-out: GI; in short: as §1
SF-268 = test: Growth inhibition of human SF268 cells at 10 uM after 48 hrs by coulter counter method; conditions: SF-268, 48 h, read-out: GI; in short: as §1
SF-295 = test: Growth inhibition of human SF295 cells at 10 uM after 48 hrs by coulter counter method; conditions: SF-295, 48 h, read-out: GI; in short: as §1
SNB-19 = test: Growth inhibition of human SNB19 cells at 10 uM after 48 hrs by coulter counter method; conditions: SNB-19, 48 h, read-out: GI; in short: as §1
SNB-75 = test: Growth inhibition of human SNB75 cells at 10 uM after 48 hrs by coulter counter method; conditions: SNB-75, 48 h, read-out: GI; in short: as §1
U-251 = test: Growth inhibition of human U251 cells at 10 uM after 48 hrs by coulter counter method; conditions: U-251, 48 h, read-out: GI; in short: as §1
LOX IMVI = test: Growth inhibition of human LOXIMVI cells at 10 uM after 48 hrs by coulter counter method; conditions: read-out: GI; in short: as §1
Malme-3M = test: Growth inhibition of human MALME-3M cells at 10 uM after 48 hrs by coulter counter method; conditions: read-out: GI; in short: as §1
M14 = test: Growth inhibition of human M14 cells at 10 uM after 48 hrs by coulter counter method; conditions: M14, 48 h, read-out: GI; in short: as §1
MDA-MB-435 = test: Growth inhibition of human MDA-MB-435 cells at 10 uM after 48 hrs by coulter counter method; conditions: MDA-MB-435, 48 h, read-out: GI; in short: as §1
SK-MEL-2 = test: Growth inhibition of human SK-MEL-2 cells at 10 uM after 48 hrs by coulter counter method; conditions: SK-MEL-2, 48 h, read-out: GI; in short: as §1
SK-MEL-28 = test: Growth inhibition of human SK-MEL-28 cells at 10 uM after 48 hrs by coulter counter method; conditions: SK-MEL-28, 48 h, read-out: GI; in short: as §1
SK-MEL-5 = test: Growth inhibition of human SK-MEL-5 cells at 10 uM after 48 hrs by coulter counter method; conditions: SK-MEL-5, 48 h, read-out: GI; in short: as §1
UACC-257 = test: Growth inhibition of human UACC257 cells at 10 uM after 48 hrs by coulter counter method; conditions: UACC-257, 48 h, read-out: GI; in short: as §1
UACC-62 = test: Growth inhibition of human UACC62 cells at 10 uM after 48 hrs by coulter counter method; conditions: UACC-62, 48 h, read-out: GI; in short: as §1
IGROV-1 = test: Growth inhibition of human IGROV1 cells at 10 uM after 48 hrs by coulter counter method; conditions: IGROV-1, 48 h, read-out: GI; in short: as §1
OVCAR-8 = test: Growth inhibition of human OVCAR8 cells at 10 uM after 48 hrs by coulter counter method; conditions: OVCAR-8, 48 h, read-out: GI; in short: as §1
NCI/ADR-RES = test: Growth inhibition of human NCI/ADR-RES cells at 10 uM after 48 hrs by coulter counter method; conditions: read-out: GI; in short: as §1
786-0 = test: Growth inhibition of human 786-0 cells at 10 uM after 48 hrs by coulter counter method; conditions: 786-0, 48 h, read-out: GI; in short: as §1
A498 = test: Growth inhibition of human A498 cells at 10 uM after 48 hrs by coulter counter method; conditions: A498, 48 h, read-out: GI; in short: as §1
ACHN = test: Growth inhibition of human ACHN cells at 10 uM after 48 hrs by coulter counter method; conditions: read-out: GI; in short: as §1
CAKI-1 = test: Growth inhibition of human Caki1 cells at 10 uM after 48 hrs by coulter counter method; conditions: CAKI-1, 48 h, read-out: GI; in short: as §1
SN12C = test: Growth inhibition of human SN12C cells at 10 uM after 48 hrs by coulter counter method; conditions: read-out: GI; in short: as §1
TK-10 = test: Growth inhibition of human TK10 cells at 10 uM after 48 hrs by coulter counter method; conditions: TK-10, 48 h, read-out: GI; in short: as §1
UO-31 = test: Growth inhibition of human UO31 cells at 10 uM after 48 hrs by coulter counter method; conditions: UO-31, 48 h, read-out: GI; in short: as §1
PC-3 = test: Growth inhibition of human PC3 cells at 10 uM after 48 hrs by coulter counter method; conditions: PC-3, 48 h, read-out: GI; in short: as §1
MCF7 = test: Growth inhibition of human MCF7 cells at 10 uM after 48 hrs by coulter counter method; conditions: MCF7, 48 h, read-out: GI; in short: as §1
BT-549 = test: Growth inhibition of human BT549 cells at 10 uM after 48 hrs by coulter counter method; conditions: BT-549, 48 h, read-out: GI; in short: as §1
T47D = test: Growth inhibition of human T47D cells at 10 uM after 48 hrs by coulter counter method; conditions: read-out: GI; in short: as §1
MDA-MB-468 = test: Growth inhibition of human MDA-MB-468 cells at 10 uM after 48 hrs by coulter counter method; conditions: MDA-MB-468, 48 h, read-out: GI; in short: as §1

SMILES: NC1=CC(N)=NC2OC(c3ccc(Cl)cc3)=NN12 (stereo not given)
- inhibition of growth at 10 µM (CCRF-CEM): < 10%
- inhibition of growth at 10 µM (HL-60(TB)): < 10%
- inhibition of growth at 10 µM (K562): < 10%
- inhibition of growth at 10 µM (MOLT-4): < 10%
- inhibition of growth at 10 µM (RPMI-8226): < 10%
- inhibition of growth at 10 µM (SR): < 10%
- inhibition of growth at 10 µM (A549): < 10%
- inhibition of growth at 10 µM (EKVX): < 10%
- inhibition of growth at 10 µM (NCI-H226): < 10%
- inhibition of growth at 10 µM (NCI-H23): < 10%
- inhibition of growth at 10 µM (NCI-H322M): < 10%
- inhibition of growth at 10 µM (NCI-H522): 14%
- inhibition of growth at 10 µM (HCT-116): < 10%
- inhibition of growth at 10 µM (HCT-15): < 10%
- inhibition of growth at 10 µM (HT-29): < 10%
- inhibition of growth at 10 µM (KM12): < 10%
- inhibition of growth at 10 µM (SF-268): < 10%
- inhibition of growth at 10 µM (SF-295): < 10%
- inhibition of growth at 10 µM (SNB-19): < 10%
- inhibition of growth at 10 µM (SNB-75): < 10%
- inhibition of growth at 10 µM (U-251): < 10%
- inhibition of growth at 10 µM (LOX IMVI): < 10%
- inhibition of growth at 10 µM (Malme-3M): < 10%
- inhibition of growth at 10 µM (M14): < 10%
- inhibition of growth at 10 µM (MDA-MB-435): < 10%
- inhibition of growth at 10 µM (SK-MEL-2): 10.3%
- inhibition of growth at 10 µM (SK-MEL-28): < 10%
- inhibition of growth at 10 µM (SK-MEL-5): < 10%
- inhibition of growth at 10 µM (UACC-257): < 10%
- inhibition of growth at 10 µM (UACC-62): < 10%
- inhibition of growth at 10 µM (IGROV-1): < 10%
- inhibition of growth at 10 µM (OVCAR-8): < 10%
- inhibition of growth at 10 µM (NCI/ADR-RES): < 10%
- inhibition of growth at 10 µM (786-0): < 10%
- inhibition of growth at 10 µM (A498): < 10%
- inhibition of growth at 10 µM (ACHN): < 10%
- inhibition of growth at 10 µM (CAKI-1): 20.5%
- inhibition of growth at 10 µM (SN12C): < 10%
- inhibition of growth at 10 µM (TK-10): < 10%
- inhibition of growth at 10 µM (UO-31): 23.8%
- inhibition of growth at 10 µM (PC-3): 16.3%
- inhibition of growth at 10 µM (MCF7): < 10%
- inhibition of growth at 10 µM (BT-549): < 10%
- inhibition of growth at 10 µM (T47D): < 10%
- inhibition of growth at 10 µM (MDA-MB-468): < 10%
